Assay results: the RNAGym collection of RNA variant scans (doi:10.1002/anie.201605470)

B1: Osa-1-4 twister ribozyme (parent)
chain: CCGCCUAACACUGCCAAUGCCGGUCCCAAGCCCGGAUAAAAGUGGAGGGGGCGG

Variants of: B1
Test: self-cleavage, relative activity (ratio to wild type); higher = more cleavage; co-transcriptional
In short: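 A DNA template encoding a 54-nucleotide twister ribozyme from Oryza sativa was made so that each of the 48 positions downstream of the cleavage site carried 97 % wild-type base and 1 % of each other base. Transcription in vitro ran for 2 h at 37 °C, during which the ribozyme could cleave itself. Reverse transcription used a template-switching oligonucleotide, and the products were PCR-amplified and deep-sequenced. Each read was scored as cleaved or uncleaved by whether upstream sequence was present, and relative activity is the fraction cleaved normalised to wild type.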

Variant | self-cleavage
CCGCCUAUCACUGCCAAUGCCGGUCCCAAGCCUGGAUAAAAGUGGAGGGGGCGG | 0.09
CCGCCUAUCACUGCCAAUGCCGGUCCCAAGCCAGGAUAAAAGUGGAGGGGGCGG | 0.05
CCGCCUAUCACUGCCAAUGCCGGUCCCAAGCCGGGAUAAAAGUGGAGGGGGCGG | 0.04
CCGCCUAUCACUGCCAAUGCCGGUCCCAAGCCCGGAUAAAAGUGGAGGGGGCGG | 0.49
CCGCCUAUGACUGCCAAUGCCGGUCCCAAGCCCGGAUAAAAGUGGAGGGGGCGG | 0.11
CCGCCUAUUACUGCCAAUGCCGGUCCCAAGCCCGGAUAAAAGUGGAGGGGGCGG | 0.09
CCGCCUAUAACUGCCAAUGCCGGUCCCAAGCCCGGAUAAAAGUGGAGGGGGCGG | 0.09
CCGCCUAUCACUGCCAAUGCCGGUCCAAAGCCCGGAUAAAAGUGGAGGGGGCGG | 0.06
CCGCCUAUCACUGCCAAUGCCGGUCCGAAGCCCGGAUAAAAGUGGAGGGGGCGG | 0.05
CCGCCUAUCACUGCCAAUGCCGGUCCUAAGCCCGGAUAAAAGUGGAGGGGGCGG | 0.07
CCGCCUAUCACUGCCAAUGCCGGUCCCAAGGCCGGAUAAAAGUGGAGGGGGCGG | 0.05
CCGCCUAUCACUGCCAAUGCCGGUCCCAAGACCGGAUAAAAGUGGAGGGGGCGG | 0.03
CCGCCUAUCACUGCCAAUGCCGGUCCCAAGUCCGGAUAAAAGUGGAGGGGGCGG | 0.06
CCGCCUAUCACUGACAAUGCCGGUCCCAAGCCCGGAUAAAAGUGGAGGGGGCGG | 0.04
CCGCCUAUCACUGUCAAUGCCGGUCCCAAGCCCGGAUAAAAGUGGAGGGGGCGG | 0.1
CCGCCUAUCACUGGCAAUGCCGGUCCCAAGCCCGGAUAAAAGUGGAGGGGGCGG | 0.05
CCGCCUAUCACUGCCAAUGCGGGUCCCAAGCCCGGAUAAAAGUGGAGGGGGCGG | 0.07
CCGCCUAUCACUGCCAAUGCAGGUCCCAAGCCCGGAUAAAAGUGGAGGGGGCGG | 0.08
CCGCCUAUCACUGCCAAUGCUGGUCCCAAGCCCGGAUAAAAGUGGAGGGGGCGG | 0.28
CCGCCUAUCAGUGCCAAUGCCGGUCCCAAGCCCGGAUAAAAGUGGAGGGGGCGG | 0.08
CCGCCUAUCAAUGCCAAUGCCGGUCCCAAGCCCGGAUAAAAGUGGAGGGGGCGG | 0.08
CCGCCUAUCAUUGCCAAUGCCGGUCCCAAGCCCGGAUAAAAGUGGAGGGGGCGG | 0.11
CCGCCUAUCACUGCCAAUGCCGGUCCCAAGCCCGGAUAAAAGUGGAGGGGGAGG | 0.25
CCGCCUAUCACUGCCAAUGCCGGUCCCAAGCCCGGAUAAAAGUGGAGGGGGGGG | 0.49
CCGCCUAUCACUGCAAAUGCCGGUCCCAAGCCCGGAUAAAAGUGGAGGGGGCGG | 0.08

Variant | self-cleavage
CCGCCUAUCACUGCGAAUGCCGGUCCCAAGCCCGGAUAAAAGUGGAGGGGGCGG | 0.15
CCGCCUAUCACUGCUAAUGCCGGUCCCAAGCCCGGAUAAAAGUGGAGGGGGCGG | 0.08
CCGCCUAUCACUGCCAAUGCCGGUCUCAAGCCCGGAUAAAAGUGGAGGGGGCGG | 0.12
CCGCCUAUCACUGCCAAUGCCGGUCGCAAGCCCGGAUAAAAGUGGAGGGGGCGG | 0.05
CCGCCUAUCACUGCCAAUGCCGGUCACAAGCCCGGAUAAAAGUGGAGGGGGCGG | 0.03
CCGCCUAUCACUGCCAAUGGCGGUCCCAAGCCCGGAUAAAAGUGGAGGGGGCGG | 0.06
CCGCCUAUCACUGCCAAUGACGGUCCCAAGCCCGGAUAAAAGUGGAGGGGGCGG | 0.48
CCGCCUAUCACUGCCAAUGUCGGUCCCAAGCCCGGAUAAAAGUGGAGGGGGCGG | 0.41
CCGCCUAUCACUGCCAAUGCCGGUCCCAAGCUCGGAUAAAAGUGGAGGGGGCGG | 0.06
CCGCCUAUCACUGCCAAUGCCGGUCCCAAGCGCGGAUAAAAGUGGAGGGGGCGG | 0.07
CCGCCUAUCACUGCCAAUGCCGGUCCCAAGCACGGAUAAAAGUGGAGGGGGCGG | 0.03
CCGCCUAGCACUGCCAAGGCCGGUCCCAAGCCCGGAUAAAAGUGGAGGGGGCGG | 0.49
CCGCCUAGCACUGCCAAUGCCGGACCCAAGCCCGGAUAAAAGUGGAGGGGGCGG | 0.12
CCGCCUAGCACUGCCAAUGCCGGGCCCAAGCCCGGAUAAAAGUGGAGGGGGCGG | 0.03
CCGCCUAGCACUGCCAAUGCCGGCCCCAAGCCCGGAUAAAAGUGGAGGGGGCGG | 0.1
CCGCCUAGCACUGCCAAUGCCGGUCCCAAGCCCGGAUAAAAGCGGAGGGGGCGG | 0.14
CCGCCUAGCACUGCCAAUGCCGGUCCCAAGCCCGGAUAAAAGGGGAGGGGGCGG | 0.15
CCGCCUAGCACUGCCAAUGCCGGUCCCAAGCCCGGAUAAAAGAGGAGGGGGCGG | 0.23
CCGCCUAUCACUGCCAAUGCCGGUGCCAAGCCCGGAUAAAAGUGGAGGGGGCGG | 0.05
CCGCCUAUCACUGCCAAUGCCGGUACCAAGCCCGGAUAAAAGUGGAGGGGGCGG | 0.07
CCGCCUAUCACUGCCAAUGCCGGUUCCAAGCCCGGAUAAAAGUGGAGGGGGCGG | 0.11
CCGCCUAGCACUGCCAAUGCCGGUCCCAAGCCCGGAAAAAAGUGGAGGGGGCGG | 0.56
CCGCCUAGCACUGCCAAUGCCGGUCCCAAGCCCGGAGAAAAGUGGAGGGGGCGG | 0.75
CCGCCUAGCACUGCCAAUGCCGGUCCCAAGCCCGGACAAAAGUGGAGGGGGCGG | 0.68
